These results are taken from ChEMBL document CHEMBL3352345, “Design, synthesis and biological evaluation of novel thieno[3,2-d]pyrimidine derivatives containing diaryl urea moiety as potent antitumor agents” (Eur J Med Chem, 2014).

Assay type in all cases: functional, cell-based
One assay deals with HT-29. As to the kind of experiment: Cytotoxicity against human HT-29 cells after 72 hrs by MTT assay. The following applies: HT-29, 72 h. The procedure, abridged: (§1)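 Cells suspended in MEM medium, plated and incubated 24 h at 37 °C in 5% CO₂, then exposed to compounds at indicated final concentrations for 72 h. IC₅₀ from averages of three determinations, relative to DMSO vehicle control.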
In general terms: Tetrazolium assays rely on reduction of a dye to a coloured formazan, in cell work by metabolically active cells.

The nature of assay [1]: Cytotoxicity against human H460 cells after 72 hrs by MTT assay. The following applies: NCI-H460, 72 h. The method in brief:
as §1

The next assay deals with MDA-MB-231. As to the kind of experiment: Cytotoxicity against human MDA-MB-231 cells after 72 hrs by MTT assay. The following applies: MDA-MB-231, 72 h. The method in brief:
as §1

Assay [2] is described as follows: Cytotoxicity against human MKN45 cells after 72 hrs by MTT assay. The following applies: MKN-45, 72 h. The procedure, abridged: as §1

For `CCN(CC)CCCNc1nc(-c2ccc(NC(=O)Nc3ccccc3F)cc2)nc2ccsc12`, the IC50 (usually the midpoint of a concentration-inhibition curve) with HT-29 stood at 0.55 µM; in assay [1] it was 0.37 µM; in the assay on MDA-MB-231, 0.86 µM; in assay [2] it was 0.58 µM.
As for `CCN(CC)CCCNc1nc(-c2ccc(NC(=O)Nc3ccc(F)cc3)cc2)nc2ccsc12`, the IC50 was determined as 0.34 µM with HT-29, 0.29 µM in assay [1], 0.53 µM in the assay with MDA-MB-231 and 0.47 µM in assay [2].
Regarding `CN(C)CCNc1nc(-c2ccc(NC(=O)Nc3ccc(Cl)cc3Cl)cc2)nc2ccsc12`, the IC50 in the assay with HT-29 was 1.32 µM; in assay [1] it was 1.65 µM; in the assay on MDA-MB-231 it was 2.45 µM; in assay [2], 2.36 µM.
As for `CN(C)CCCNc1nc(-c2ccc(NC(=O)Nc3ccc(F)cc3)cc2)nc2c(Cl)c(Cl)sc12`, the 50% inhibitory concentration (IC50) is 0.43 µM in the assay on HT-29, 0.65 µM in assay [1], 0.98 µM in the assay on MDA-MB-231 and 1.12 µM in assay [2].
For `Cc1ccc(NC(=O)Nc2ccc(-c3nc(NCCCN(C)C)c4sc(Cl)c(Cl)c4n3)cc2)cc1`, the IC50 stood at 1.32 µM with HT-29, 1.11 µM in assay [1], 4.98 µM with MDA-MB-231 and 3.7 µM in assay [2].
The matching figures for `CN(C)CCNc1nc(-c2ccc(NC(=O)Nc3ccc(Cl)cc3Cl)cc2)nc2c(Cl)c(Cl)sc12`: 1.28 µM, 1.52 µM, 3.5 µM and 3.46 µM.
As to `CCN(CC)CCNc1nc(-c2ccc(NC(=O)Nc3ccccc3Cl)cc2)nc2c(Cl)c(Cl)sc12`, the half-maximal inhibitory concentration (IC50) in the assay with HT-29 was 0.55 µM; in assay [1], 0.46 µM; with MDA-MB-231, 1.41 µM; in assay [2], 1.13 µM.
With `CN(C)CCCNc1nc(-c2ccc(NC(=O)Nc3ccc(Cl)cc3Cl)cc2)nc2ccsc12`, the IC50 with HT-29 was 1.86 µM; in assay [1], 1.02 µM; in the assay on MDA-MB-231, 1.86 µM; in assay [2], 2.27 µM.
Take `CCN(CC)CCNc1nc(-c2ccc(NC(=O)Nc3ccc(Cl)cc3Cl)cc2)nc2ccsc12`: the 50% inhibitory concentration (IC50) was determined as 1.94 µM with HT-29, 1.89 µM in assay [1], 2.48 µM with MDA-MB-231 and 1.52 µM in assay [2].
Consider `CN(C)CCNc1nc(-c2ccc(NC(=O)Nc3ccc(F)cc3)cc2)nc2ccsc12`, for which the IC50 was determined as 0.35 µM in the assay on HT-29, 0.39 µM in assay [1], 0.54 µM in the assay with MDA-MB-231 and 0.33 µM in assay [2].
For the molecule `CCN(CC)CCNc1nc(-c2ccc(NC(=O)Nc3ccc(F)cc3)cc2)nc2c(Cl)c(Cl)sc12`, the IC50 in the assay on HT-29 was found to be 0.65 µM; in assay [1], 0.5 µM; in the assay with MDA-MB-231 it was 1.13 µM; in assay [2], 1.37 µM.
The matching figures for `CN(C)CCCNc1nc(-c2ccc(NC(=O)Nc3ccc(Cl)cc3Cl)cc2)nc2c(Cl)c(Cl)sc12`: 1.32 µM, 0.98 µM, 3.49 µM and 2.56 µM.
The matching figures for `CN(C)CCCNc1nc(-c2ccc(NC(=O)Nc3ccc(Cl)cc3)cc2)nc2c(Cl)c(Cl)sc12`: 0.33 µM, 0.23 µM, 1.16 µM and 1.53 µM.
On to `CN(C)CCNc1nc(-c2ccc(NC(=O)Nc3ccccc3)cc2)nc2ccsc12`, for which the IC50 is 0.62 µM in the assay with HT-29, 0.64 µM in assay [1], 1.31 µM in the assay with MDA-MB-231 and 1.12 µM in assay [2].
Take `CN(C)CCNc1nc(-c2ccc(NC(=O)Nc3ccc(F)cc3)cc2)nc2c(Cl)c(Cl)sc12`: the IC50 in the assay with HT-29 is 0.89 µM; in assay [1], 0.59 µM; in the assay with MDA-MB-231 it was 1.24 µM; in assay [2], 1.35 µM.
As to `CCN(CC)CCNc1nc(-c2ccc(NC(=O)Nc3ccc(Cl)cc3)cc2)nc2ccsc12`, the IC50 was 0.15 µM in the assay with HT-29, 0.19 µM in assay [1], 0.55 µM with MDA-MB-231 and 0.37 µM in assay [2].
For the molecule `CS(=O)(=O)N1CCN(Cc2cc3nc(-c4cccc5[nH]ncc45)nc(N4CCOCC4)c3s2)CC1` [PICTILISIB], the IC50 in assay [2] stood at 0.6 µM.
